# Measured values from ChEMBL document CHEMBL1126947, “Synthesis and evaluation of 1-acyl-1,2-bis(methylsulfonyl)-2-(2- chloroethyl)hydrazines as antineoplastic agents” (J Med Chem, 1993).
# How the values were obtained:
# [1] = test system: Mus musculus; experiment: Compound was tested for percent cures (60-day survivors) in mice at 10 mg/kg; type: functional
# Method in brief: (§1)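 L1210 leukemia was passaged in donor CD2F1 mice. Each recipient mouse received 10⁵ cells. Drug was given ip in 100% DMSO once daily for 6 days, starting 24 h after implantation, at 5–20 mg/kg. Groups were 5–10 mice, with vehicle controls. %T/C = mean survival treated/control × 100, excluding cures. Cures = 60-day survivors. Body-weight change during therapy was taken as toxicity.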
# [2] = test system: L1210; experiment: Average percent change in body weight against L1210 leukemia in mice at 10 mg/kg; type: functional, Mus musculus
# Method in brief: (§2)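 L1210 leukemia, 10⁵ cells ip per recipient mouse (cells from ip passage in CD₂F₁ donors plus culture). Drug ip in 100% DMSO, ≤0.025 mL, once daily ×6 starting 24 h after implantation; groups of 5 mice (5–10 per group per footnote). Toxicity read-out: average percent change in body weight from onset to termination of therapy; vehicle-treated tumor-bearing controls included.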
# [3] = Rate of decomposition in presence of 10 mM glutathione (GSH); type: ADME
# Method in brief: (§3)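 Phenol red acidification (560 nm) was run in 1 mM potassium phosphate, pH 7.4, 37 °C, with 10 mM GSH added and 1 mM drug. Rates assumed 2 H⁺ released per mol during GSH-initiated decomposition. HCl calibration was done in the GSH-containing mixture. The relative rate is the GSH rate divided by the buffer-alone rate.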
# [4] = Rate of decomposition in presence of CD-1 mouse serum; type: ADME
# Method in brief: (§4)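 Hydrolysis was followed by phenol red acidification (560 nm) at pH 7.4, 37 °C, in weak phosphate buffer containing 2% CD-1 mouse serum. Serum came from female CD-1 mice bled by cardiac puncture: blood from 3 mice was pooled, clotted 30 min at 37 °C, centrifuged, and kept on ice ≤6 h. HCl calibration was done in the serum mixture. The relative rate is the serum rate divided by the buffer rate.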
# [5] = Relative rate of decomposition is the rate of decomposition in the presence of 2% serum/rate of hydrolysis in buffer alone.; type: ADME; method in brief: as §4
# [6] = Relative rate of decomposition is the rate of decomposition of acyl compound to that of rate of decomposition of compound; type: ADME
# Method in brief: (§5)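 Decomposition was followed at 37 °C, pH 7.4, by phenol red (20 mg/L) acidification at 560 nm in 1 mM potassium phosphate. Drug was at 1 mM final, added from a DMSO stock. Rates were calculated as 3 H⁺ per mol for acyl compounds, calibrated with HCl standards. The relative rate is the acyl compound rate divided by the reference tris(sulfonyl) rate.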
# [7] = Initial rate of decomposition (1 mM) in 1 mM potassium phosphate buffer; type: ADME; settings: 1000 µM; method in brief: as §5
# [8] = Relative rate of decomposition is the rate of decomposition in the presence of 10 mMGSH/rate of decomposition in buffer alone; type: ADME; method in brief: as §3
# [9] = test system: Mus musculus; experiment: Compound was tested for percent cures (60-day survivors) in mice at 20 mg/kg; type: functional; method in brief: as §1
# [10] = test system: Mus musculus; experiment: Average survival time of treated/control mice X 100 was determined at 20 mg/kg; type: functional; method in brief: as §1
# [11] = test system: L1210; experiment: Average percent change in body weight against L1210 leukemia in mice at 20 mg/kg; type: functional, Mus musculus; method in brief: as §2
# [12] = test system: Mus musculus; experiment: Average survival time of treated/control mice X 100 was determined at 10 mg/kg; type: functional; method in brief: as §1
# [13] = test system: Mus musculus; experiment: Compound was tested for percent cures (60-day survivors) in mice at 60 mg/kg; type: functional
# [14] = test system: L1210; experiment: Average percent change in body weight against L1210 leukemia in mice at 60 mg/kg; type: functional, Mus musculus
# [15] = test system: M109; experiment: Optimal Antitumor Effect was expressed as % T/C against M109, sc leukemia in mice (i.v.) 60 mg/kg; type: functional, Mus musculus; settings: route intravenous
# Method in brief: (§6)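 M109 lung carcinoma implanted sc (fragments passaged in Balb/c mice); drug iv in 10% DMSO in saline, 0.01 mL/g, every third day ×4 starting day 1. Eight mice/group, ≥3 dose levels. Read-outs: %T/C from median survival, and T − C = difference in median days for treated vs untreated tumors to reach 1 g (1 mm³ = 1 mg).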
# [16] = test system: M109; experiment: Optimal Antitumor Effect was expressed as T-C against M109, sc leukemia in mice (i.v.) 30 mg/kg; type: functional, Mus musculus; settings: route intravenous; method in brief: as §6
# [17] = test system: P388; experiment: Optimal Antitumor Effect was expressed as cures/total against P388, ip, leukemia in mice (i.p.) 200 mg/kg; 3/6; type: functional, Mus musculus; settings: route intraperitoneal
# [18] = test system: L1210; experiment: Average percent change in body weight against L1210 leukemia in mice at 7.5 mg/kg; type: functional, Mus musculus; method in brief: as §2
# [19] = test system: M109; experiment: Optimal Antitumor Effect was expressed as T-C against M109, sc leukemia in mice (i.v.) 60 mg/kg; type: functional, Mus musculus; settings: route intravenous; method in brief: as §6
# [20] = test system: M5076; experiment: Optimal Antitumor Effect was expressed as % T/C against M5076, sc leukemia in mice (i.v.) 36 mg/kg; type: functional, Mus musculus; settings: route intravenous
# Method in brief: (§7)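 Second M5076 sc experiment in C57BL/6 mice: drug iv in 100% DMSO, fixed 10 μL, every other day ×5 from day 1; eight mice/group. Outputs: %T/C (median survival ratio) and T − C growth delay to 1 g tumor, treated minus control.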
# [21] = test system: M109; experiment: Optimal Antitumor Effect was expressed as T-C against M109, sc leukemia in mice (i.v.) 48 mg/kg; type: functional, Mus musculus; settings: route intravenous
# [22] = test system: M5076; experiment: Optimal Antitumor Effect was expressed as T-C against M5076, sc leukemia in mice (i.v.) 40 mg/kg; type: functional, Mus musculus; settings: route intravenous
# Method in brief: (§8)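 M5076 reticulum cell sarcoma sc in C57BL/6 mice (fragment passage); drug iv in 10% DMSO in saline, 0.01 mL/g, every other day ×5 from day 1; eight mice/group. %T/C from median survival ratio; T − C = difference in median days for treated vs untreated tumors to reach 1 g.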
# [23] = test system: M109; experiment: Optimal Antitumor Effect was expressed as % T/C against M109, sc leukemia in mice (i.v.) 32 mg/kg; type: functional, Mus musculus; settings: route intravenous
# [24] = test system: Mus musculus; experiment: Compound was tested for percent cures (60-day survivors) in mice at 7.5 mg/kg; type: functional; method in brief: as §1
# [25] = test system: M109; experiment: Optimal Antitumor Effect was expressed as % T/C against M109, sc leukemia in mice (i.v.) 30 mg/kg; type: functional, Mus musculus; settings: route intravenous; method in brief: as §6
# [26] = test system: M5076; experiment: Optimal Antitumor Effect was expressed as % T/C against M5076, sc leukemia in mice (i.v.) 20 mg/kg; type: functional, Mus musculus; settings: route intravenous; method in brief: as §8
# [27] = test system: M5076; experiment: Optimal Antitumor Effect was expressed as % T-C against M5076, sc leukemia in mice (i.v.) 36 mg/kg; type: functional, Mus musculus; settings: route intravenous; method in brief: as §7
# [28] = test system: B16; experiment: Optimal Antitumor Effect was expressed as T-C against B16 i.d. leukemia in mice (i.p.) 100 mg/kg; type: functional, Mus musculus; settings: route intraperitoneal
# [29] = test system: M109; experiment: Optimal Antitumor Effect was expressed as % T/C against M109, ip leukemia in mice (i.p.) 60 mg/kg; type: functional, Mus musculus; settings: route intraperitoneal
# Method in brief: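 M109 lung carcinoma ip in Balb/c-passaged line; drug ip every third day ×4 from day 1, as fine suspension in 10% DMSO in carboxymethylcellulose with Tween 80 (0.5 mL). Eight mice/group, ≥3 dose levels. %T/C = median survival treated/control ×100; deaths before day 10 counted as toxic.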
# [30] = test system: Mus musculus; experiment: Average survival time of treated/control mice X 100 was determined at 7.5 mg/kg; type: functional; method in brief: as §1
SMILES,Cures [1],Body weight [2],Rate of decomposition [3],Rate of decomposition [4],Relative rate of decomposition [5],Relative rate of decomposition [6],Rate of decomposition [7],Relative rate of decomposition [8],further results
COCC(=O)N(N(CCCl)S(C)(=O)=O)S(C)(=O)=O,100%,-8.4%,147 (nM of drug) min-1 ml-1,8.57 (nM of drug) min-1 ml-1,3,0.3,2.9 (nM of drug) min-1 ml-1,50.6,–
CS(=O)(=O)N(CCCl)N(C(=O)c1ccccc1)S(C)(=O)=O,–,–,227 (nM of drug) min-1 ml-1,7.86 (nM of drug) min-1 ml-1,7.7,0.11,1.02 (nM of drug) min-1 ml-1,223,Cures [9]: 20%; T/C [10]: 160%; Body weight [11]: -7.7%
CC(C)(C)C(=O)N(N(CCCl)S(C)(=O)=O)S(C)(=O)=O,–,–,11 (nM of drug) min-1 ml-1,0.78 (nM of drug) min-1 ml-1,–,–,<= 0.1 (nM of drug) min-1 ml-1,–,Cures [9]: 60%; T/C [10]: 302%; Body weight [11]: 0%
CCC(=O)N(N(CCCl)S(C)(=O)=O)S(C)(=O)=O,90%,-6.4%,12.8 (nM of drug) min-1 ml-1,0.45 (nM of drug) min-1 ml-1,–,–,<= 0.1 (nM of drug) min-1 ml-1,–,T/C [12]: 217%
CCCC(=O)N(N(CCCl)S(C)(=O)=O)S(C)(=O)=O,20%,0%,10.3 (nM of drug) min-1 ml-1,0.34 (nM of drug) min-1 ml-1,–,–,<= 0.1 (nM of drug) min-1 ml-1,–,T/C [12]: 207%
CS(=O)(=O)N(CCCl)N(S(C)(=O)=O)S(C)(=O)=O,–,–,–,–,–,1,9.58 (nM of drug) min-1 ml-1,–,Cures [13]: 100%; Body weight [14]: -7.2%
CC(=O)N(N(CCCl)S(C)(=O)=O)S(C)(=O)=O,–,–,14.5 (nM of drug) min-1 ml-1,0.89 (nM of drug) min-1 ml-1,3.7,0.03 (nM of drug) min-1 ml-1,0.24 (nM of drug) min-1 ml-1,60.3,T/C [15]: 133%; T-C [16]: 10.5 days; Cures/total [17]: 3; Body weight [18]: 1%; T-C [19]: 3 days; T/C [20]: 122%; T-C [21]: 14.5 days; T-C [22]: 18.3 days; T/C [23]: 136%; Cures [24]: 80%; T/C [25]: 128%; T/C [26]: 156%; T-C [27]: 20.8 days; T-C [28]: 12 days; T/C [29]: 231%; T/C [30]: 341%
